Experimental data gathered from unrelated publications.
Each line is one published result; the experiments were not run side by side.

Compound	test	system	setting	quantity	value
C[C@H](Cn1cnc2c(N)ncnc21)OCP(=O)(O)OCCCOCCCCCCCCCCCCC#C[Si](C)(C)C.N	metabolic stability	CD-1 mouse, liver microsomes	3 µM, pH 7.4	half-life	> 2 h
O=C(Nc1cccnn1)N1CCN([C@@H]2CCOc3cc(C(F)(F)F)ccc32)CC1	–	male Sprague-Dawley rat, plasma	oral, 1 mg/kg, 1 h	concentration	125 ng/mL
N=c1c2c(-c3ccccc3)c(-c3ccccc3)n(Cc3ccccc3)c2ncn1[C@H]1CC[C@H](O)CC1	metabolic stability	mouse, liver microsomes	1 µM	half-life	> 2 h
Cl.Cl.O=C(CCN1CCCCC1)c1ccc(-c2ccc(C(=O)CCN3CCCCC3)cc2)cc1	–	Sprague-Dawley rat, plasma	oral, 100 mg/kg	half-life	8.23 h
CC(C)(C)[C@H](NC(=O)[C@H](CCONC(=N)N)NC(=O)Cc1ccc(CNC(=N)N)cc1)C(=O)N[C@@H](CCONC(=N)N)C(=O)NCc1ccc(C(=N)N)cc1	–	male Sprague-Dawley rat, plasma	intravenous, 1 mg/kg	C0	2080 ng/mL
Cc1cc(C)nc(Nc2ncc(C(=O)NCCc3c(C)[nH]c4ccccc34)cn2)c1	metabolic stability	mouse, liver microsomes	1 µM	half-life	0.0783 h
N#C[C@@H]1CC(F)(F)CN1C(=O)CNC(=O)c1ccnc2ccc(OCCCN3CCN(C(=O)CN4CCN(CC(=O)[O-])CCN(CC(=O)[O-])CC4)CC3)cc12.[18F-].[Al+3]	–	rat, stomach	intravenous, 2 h	tracer uptake	1.05 %ID/g
C[C@H](Cn1cnc2c(N)ncnc21)OCP(=O)(O)OCCCOCCCCCCCCCCCCCC#CC(F)(F)F.N	metabolic stability	CD-1 mouse, liver microsomes	3 µM, pH 7.4	half-life	> 2 h
Cc1ncc(C)n2nc(/C=C/c3nc(N4CCCC4)cc(N4CCOCC4)n3)nc12	–	male Fischer 344 rat, plasma	oral, 0.3 mg/kg, 1 h	concentration	50 ng/mL
